From article PMC8038854 (Biochemical Journal, 2021) come the findings set out here.

The target in test [1] is Scrib PDZ1 WT (728–815) (Homo sapiens, UniProt Q14160). Description: Isothermal titration calorimetry. In kind it is binding. The method in brief:
(§1)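 Recombinant human Scribble PDZ domains (wild type or point mutant) were expressed in E. coli BL21(DE3) pLysS as GST or MBP fusions and purified. Synthetic 8-mer C-terminal PBM peptides, including a pan-PDZ positive-control peptide, were titrated into protein in 25 mM Hepes pH 7.5, 150 mM NaCl at 25°C. There were 20 injections spaced 180 s apart. KD came from a 1:1 model, with ±SD from at least three independent experiments.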

Test [2] concerns the target Scrib PDZ1 Q808H (Homo sapiens, UniProt Q14160, Q808H). Description: ITC of PBM peptides against Scrib PDZ1 Q808H. In kind it is binding. The method in brief: as §1
The target in test [3] is T1, Scrib PDZ2 WT (860–950) (Homo sapiens, UniProt Q14160).
T1 sequence (Q14160 860-950): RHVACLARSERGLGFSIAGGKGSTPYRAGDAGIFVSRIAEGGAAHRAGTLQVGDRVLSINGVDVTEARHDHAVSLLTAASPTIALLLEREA
The experiment in a line: ITC of PBM peptides against Scrib PDZ2 WT. The test is classed as binding. The method in brief: as §1

In test [4] the target is T2, Scrib PDZ3 WT (1002–1094) (Homo sapiens, UniProt Q14160).
T2 sequence (Q14160 1002-1094): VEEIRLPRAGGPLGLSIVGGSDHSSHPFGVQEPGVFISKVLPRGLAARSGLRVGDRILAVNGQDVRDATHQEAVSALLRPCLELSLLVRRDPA
The experiment in a line: ITC of PBM peptides against Scrib PDZ3 WT. The test is classed as binding. In short, it runs like this: as §1

Test [5] concerns the target T3, Scrib PDZ3 R1044Q (Homo sapiens, UniProt Q14160, R1044Q).
T3 sequence (Q14160 1002-1094 R1044Q): T2 sequence (Q14160 1002-1094) with R43Q
The experiment in a line: ITC of PBM peptides against Scrib PDZ3 R1044Q. The test is classed as binding. The method in brief:
as §1

In test [6] the target is Scribble PDZ1 Q808H (human) (UniProt Q14160). Description: ITC.
In test [7] the target is Scribble PDZ2 R896A (human) (UniProt Q14160). Description: ITC.
Test [8] concerns the target Scribble PDZ3 R1044Q (human) (UniProt Q14160). The experiment in a line: ITC. Background: Isothermal titration calorimetry measures the heat released or taken up as one component is titrated into another.
Test [9] concerns the target Scribble PDZ1 H793A (human) (UniProt Q14160). The experiment in a line: ITC.
Test [10] has as its target Scribble PDZ1 Q808H (human) (UniProt Q14160). The experiment in a line: ITC. The source holds these as a separate data set.
In test [11] the target is Scribble PDZ1 H793A (human, UniProt Q14160 728-815, H793A). The experiment in a line: ITC.
The target in test [12] is T4, Scribble PDZ2 R896A (human, UniProt Q14160 860-950, R896A).
T4 sequence (looked up): T1 sequence (Q14160 860-950) with R37A
The experiment in a line: ITC.

The target of test [13] is T5, Scribble PDZ3 R1044Q (human, UniProt Q14160 1002-1094, R1044Q).
T5 sequence (looked up): T2 sequence (Q14160 1002-1094) with R43Q
The experiment in a line: ITC.

Test [14] concerns the target Scribble PDZ1 Q808H (human, UniProt Q14160 728-815, Q808H). Description: ITC.
Test [15] concerns the target Scribble PDZ1 E814G (human, UniProt Q14160 728-815, E814G). Description: ITC.
Test [16] concerns the target T6, Scribble PDZ2 H928A (human, UniProt Q14160 860-950, H928A).
T6 sequence (looked up): T1 sequence (Q14160 860-950) with H69A
The experiment in a line: ITC.

The target of test [17] is T7, Scribble PDZ3 P1043L (human, UniProt Q14160 1002-1094, P1043L).
T7 sequence (looked up): T2 sequence (Q14160 1002-1094) with P42L
Description: ITC.

Numbering of substitutions follows the chain as printed. Like-named read-outs stand apart in the source and are kept apart here. Peptide text beside a SMILES is read from it.

Chain of Scribble PDZ1 Q808H (human) (Q14160 728-815 Q808H): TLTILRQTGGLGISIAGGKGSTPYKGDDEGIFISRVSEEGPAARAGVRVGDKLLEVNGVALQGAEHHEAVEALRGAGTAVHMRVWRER
Chain of Scrib PDZ1 Q808H (Q14160 728-815 Q808H): as above
Chain of Scrib PDZ1 WT (728–815) (Q14160 728-815): as the sequence (Q14160 728-815 Q808H) above, with H81Q counted along it
Chain of Scribble PDZ1 H793A (Q14160 728-815 H793A): as the sequence (Q14160 728-815 Q808H) above, with H66A, H81Q counted along it
Chain of Scribble PDZ1 Q808H (Q14160 728-815 Q808H): as the sequence (Q14160 728-815 Q808H) above
Chain of Scribble PDZ1 E814G (Q14160 728-815 E814G): as the sequence (Q14160 728-815 Q808H) above, with H81Q, E87G counted along it
Chain of Scribble PDZ1 H793A (human) (Q14160 728-815 H793A): as the sequence (Q14160 728-815 Q808H) above, with H66A, H81Q counted along it

Consider `CC(C)C[C@H](NC(=O)[C@@H](N)CCCNC(=N)N)C(=O)N[C@@H](CCC(N)=O)C(=O)N[C@@H](CO)C(=O)N[C@@H](CCC(=O)O)C(=O)N[C@H](C(=O)N[C@@H](CO)C(=O)N[C@H](C(=O)O)C(C)C)[C@@H](C)O` [Vangl2] (H-RLQSETSV-OH), for which the Kd was determined as 24.5 ± 3.9 µM in [1]; 10.4 ± 0.27 µM in test [2]; 45.1 ± 4.92 µM in [3]; 40.2 ± 3.92 µM in test [4]; 20.9 ± 4.67 µM in [5].
Turning to APC C-terminal peptide, the Kd in [6] is 6.06 µM; in test [7] it was 30.6 µM; in test [8], 27.4 µM.
In the case of beta-PIX C-terminal peptide, the Kd in [9] amounted to 62.8 µM; in [6], 3.11 µM; in test [7], 189 µM; in test [8], 14.1 µM; in [10] it was 10.4 µM.
As to RLQSETSV [Vangl2 C-terminal PBM peptide (RLQSETSV)], the dissociation constant Kd was found to be 29.9 µM in test [11] and 26.7 µM in test [12].
Turning to RSWFETWV [superpeptide (synthetic pan-PDZ binding peptide)], the Kd in test [13] is 7.22 µM; in test [11], 2.18 µM; in [14], 2.73 µM; in test [15], 2.36 µM; in [12], 7.8 µM; in test [16], 27.7 µM. Besides, the Kd in [17] is 9.75 µM.

Usually Kd stands for the constant that tells how readily two partners part at equilibrium. A low value points to a tighter complex.
